Source: PubChem BioAssay
Shown are actives, neighbours in structure and some others; about 3% of the full set was active somewhere.
Cneo AK release = causes C. neoformans cell lysis; lysis activity, % at 15 µM; AID 651654; 0.2% of 360,000 active; adenylate kinase release luminescence, 4 h; normalised: neutral wells 0, clomiphene wells 100;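 active = mean lysis activity across replicates of at least 80%, whatever share of replicates individually reach that level; inactive = mean lysis activity below 80%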
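Signal: Adenylate kinase release luminescence | Assay system: Log-phase Cryptococcus neoformans yeast cells | Input: Cells at 5 × 10^6 per mL | Buffer or medium: Fresh YPD growth medium | Compound: Single dose | Schedule: Static 4 h at 37 °C with compound, 1 h detection | Controls: Clomiphene | Read-out: Luminescence rise reflecting yeast cell lysis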
S100A4 MyoIIA = blocks human S100A4 binding to myosin IIA peptide. 0.14% of 360,000 active. AID 652163. inhibition, % at 10.7 µM. S100A4/TAMRA-MyoIIA peptide fluorescence polarization. P26447;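 active = mean inhibition of at least 70% across replicates, with every replicate also reaching that level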
Target sequence (P26447 whole entry, looked up): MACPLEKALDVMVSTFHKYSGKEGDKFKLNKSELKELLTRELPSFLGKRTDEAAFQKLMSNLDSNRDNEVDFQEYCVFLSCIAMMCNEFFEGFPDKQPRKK
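Material: S100A4 monomer (human). Medium: Calcium-containing HEPES buffer, pH 7.2. Probe or stimulus: labelled myosin peptide probe, 5 nM. Compound dosing: one concentration per compound. Timing: polarization read 5 min after assay mix addition, stable 5–60 min. Benchmarks: DMSO as neutral control, TFP as positive control.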
Ecoli rRNA inh = selective bacterial rRNA inhibition in E. coli. E. coli WT GFP vs humanized-ribosome RFP mutants, fluorescence, 24 h; stronger effect = lower value; DMSO median 0, no signal -100. GFP signal change (wild-type ribosome), % (concentration not given with the values). 1.6% of 350,000 active. AID 720706;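 active = significant combined selectivity score with lowered wild-type GFP, culture density cut under 30%, mutant RFP and density less affected; inactive = any of these conditions unmet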
SIRT5 block = blocks human SIRT5 desuccinylation of peptide | Q9NXA8 | Purified SirT5, succinyl-peptide AMC, trypsin-coupled fluorescence | inhibition, % at 15 µM | 1.1% of 330,000 active | AID 652115; in the data active = inhibition above about 15%
Target sequence (Q9NXA8 whole entry, looked up): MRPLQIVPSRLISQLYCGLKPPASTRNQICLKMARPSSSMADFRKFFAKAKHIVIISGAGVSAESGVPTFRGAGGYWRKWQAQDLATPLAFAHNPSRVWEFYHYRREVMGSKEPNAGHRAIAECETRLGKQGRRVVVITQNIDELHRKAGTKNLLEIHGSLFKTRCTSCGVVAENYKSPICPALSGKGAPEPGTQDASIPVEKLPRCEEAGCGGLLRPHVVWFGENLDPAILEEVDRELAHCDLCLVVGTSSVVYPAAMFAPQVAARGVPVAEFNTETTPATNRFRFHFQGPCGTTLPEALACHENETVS
PGC1a acetyl inh = lowers PGC1a acetylation signal in U2OS cells | AlphaScreen anti-acetyl-lysine; with virally co-expressed GCN5 acetyltransferase | inhibition, % at 15.6 µM | 0.17% of 350,000 active;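 active = every replicate shows inhibition of at least 40%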
C2C12 statin = suppressors of simvastatin-induced myotoxicity in C2C12 myotubes | ATP luminescence, 48 h; scaled: DMSO 0, geranylgeraniol control 100 | rescue of ATP level, % at 7.49 µM | 0.78% of 330,000 active;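 active = mean ATP rescue above about 67%, or every replicate alone reaching that limit, limit read from the data, passing the limit was not always enough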;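 note: myotubes were challenged with 10 µM simvastatin during compound exposure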
Numbers stand for hits; i = inactive; nt = no result given; + = active, no number.

SMILES | Cneo AK release | S100A4 MyoIIA | Ecoli rRNA inh | SIRT5 block | PGC1a acetyl inh | C2C12 statin
CC1(Cc2ccc(Cl)cc2)C(=O)Nc2ccc(-c3cccnc3)cc21 (centres undefined) | i | i | i | i | 46 | 116
C[C@@H]1CN(C)C(=O)Cc2cc(NS(C)(=O)=O)ccc2O[C@H]1CN(C)S(C)(=O)=O | nt | nt | i | nt | nt | nt
CCCN1[C@@H]2Cn3c(ccc(/C=C/c4ccccc4)c3=O)[C@H]1[C@@H](C(=O)NCc1ccccn1)[C@@H]2CO | i | i | i | i | nt | i
Cc1c(OCC(=O)NCCCN2CCCC2=O)ccc2c3c(c(=O)oc12)CCC3 | i | + | i | i | i | i
CC(C)(C)NC(=O)CSc1nnc(-c2ccccn2)n1-c1ccccc1 | i | i | i | nt | i | i
COc1ccc(C(CNC(=O)C(CC(C)C)NS(=O)(=O)c2ccc(C)cc2)N2CCOCC2)cc1 (centres undefined) | i | i | i | 22 | nt | i
C[C@H](CO)N1C[C@H](C)[C@@H](CN(C)C(=O)c2ccc(F)cc2)Oc2ncc(-c3ccc(F)cc3)cc2C1=O | i | i | i | i | i | i
COc1cccc(CN(C)C[C@@H]2OCc3ccccc3-c3c(n(C)c4ccccc34)C(=O)N([C@H](C)CO)C[C@@H]2C)c1 | nt | i | i | i | nt | nt
O=C(CCC1CCN(Cc2ccccc2Cl)CC1)NC1CC1 | i | i | i | i | 94.6 | i
C/C=C/c1ccc2c(c1)O[C@H](CN(C)C(=O)c1ccccn1)[C@H](C)CN([C@@H](C)CO)S2(=O)=O | i | i | i | i | i | i
O=C(Nc1cccc(Cl)c1)Nc1nc(-c2ccccc2)cs1 | nt | i | i | i | i | nt
COc1ccc(C#Cc2ccc3c(c2)[C@]2(C(=O)N3)[C@H](C(=O)N3CCN(c4ncccn4)CC3)[C@H]3C(=O)O[C@H](c4ccccc4)[C@H](c4ccccc4)N3[C@@H]2c2ccc(OCCO)cc2)cc1 | i | i | nt | 22.8 | nt | nt
CCOC(=O)/C=C(\C)Nc1cc(C)nn1-c1ccccc1 | i | nt | nt | nt | i | 127
CC(=O)c1ccc2c(c1)C1C=CCC1C(C(=O)O)N2 (centres undefined) | nt | i | i | 32 | i | nt
COc1cc(C(=O)N2CCNCC2)cc(OC)c1OC | i | i | i | 21 | nt | i
COc1ccc(S(=O)(=O)Nc2ccc3c(c2)C(=O)N([C@@H](C)CO)C[C@H](C)[C@@H](CN(C)S(=O)(=O)c2cccs2)OCCCC[C@@H](C)O3)cc1 | i | i | i | i | i | 79
CN(CCO)c1ccc(C=NNc2ccc([N+](=O)[O-])cc2S(=O)(=O)Nc2ccccc2C(=O)O)cc1 | i | i | -14 | 22 | i | i
COc1ccc(NC(=O)Nc2ccc3c(c2)C(=O)N([C@@H](C)CO)C[C@H](C)[C@H](CN(C)C(=O)Nc2ccc(C(F)(F)F)cc2)OCCCC[C@H](C)O3)cc1 | i | i | i | i | i | nt
O=C(O)c1cccnc1C(=O)O | i | i | nt | nt | i | i
COc1ccc(OCC(=O)Nc2ccc(C(=O)Nc3ccccc3C(=O)O)cc2)cc1 | i | i | i | 23 | i | i
C[C@H]1CN([C@@H](C)CO)C(=O)c2cc(NC(=O)CCN3CCOCC3)ccc2O[C@@H]1CN(C)Cc1ccc(C(F)(F)F)cc1 | i | i | i | i | i | i
CCC(=O)N(C)C[C@@H]1Oc2cc(C#CC3CCCC3)ccc2S(=O)(=O)N([C@@H](C)CO)C[C@@H]1C | i | i | i | i | i | i
CO[C@@H]1CN(C)C(=O)c2cc(NS(=O)(=O)CC(F)(F)F)ccc2OC[C@@H](C)N(Cc2ccccn2)C[C@@H]1C | i | i | i | i | i | i
CO[C@@H]1CN(C)C(=O)c2cc(NC(=O)C3CCC3)ccc2OC[C@H](C)N(C(=O)CN(C)C)C[C@H]1C | i | i | i | i | i | i
C[C@H](O)C#Cc1cnc2c(c1)C(=O)N([C@@H](C)CO)C[C@H](C)[C@@H](CN(C)C(=O)Cc1ccncc1)O2 | i | i | i | i | i | i
SMILES | Cneo AK release | S100A4 MyoIIA | Ecoli rRNA inh | SIRT5 block | PGC1a acetyl inh | C2C12 statin
Cc1cc(OCC(=O)N(C)Cc2ccccc2)ccc1Cl | i | i | -30 | i | nt | i
Cc1ccnc2c(N3C(=O)C4C5C=CC(C5)C4C3=O)cccc12 (centres undefined) | i | nt | nt | nt | i | 121
Cc1noc(C)c1NC(=O)N(C)C[C@H]1Oc2ccc(NC(=O)Cc3ccccc3)cc2CC(=O)N([C@@H](C)CO)C[C@H]1C | i | nt | i | i | i | i
C[C@@H]1CN([C@H](C)CO)S(=O)(=O)c2ccc(Br)cc2O[C@H]1CN(C)Cc1cccnc1 | i | i | i | i | i | i
O=c1[nH]c(CN2CCN(c3ccc(O)cc3)CC2)nc2scc(-c3ccc(Cl)cc3)c12 | nt | i | -24 | i | nt | nt
CN1/C(=C/C(=S)NC(=O)C2CCC2)C(C)(C)c2ccccc21 | i | i | i | 15.0 | i | i
Cc1[nH]nc2c1/C(=N\O)CC(C)(C)C2 | i | nt | nt | nt | i | 100.6
C[C@H](CO)N1C[C@H](C)[C@H](CN(C)CC2CC2)Oc2cc(C#Cc3ccc(F)cc3)ccc2S1(=O)=O | i | i | i | 17 | i | i
C[C@H](CO)N1C[C@H](C)[C@H](CN(C)C(=O)Cc2ccccc2)OCc2ccccc2-c2c(n(C)c3ccccc23)C1=O | nt | nt | i | nt | i | i
O=C(Nc1cccc(F)c1)N1C[C@@H]2[C@H](c3ccccc31)[C@H](CO)N2C(=O)C1CCOCC1 | i | i | i | i | i | i
Cc1ccc(S(=O)(=O)N(C)C[C@H]2OCCCC[C@H](C)Oc3ccc(NS(=O)(=O)c4cn(C)cn4)cc3C(=O)N([C@H](C)CO)C[C@@H]2C)cc1 | i | i | i | i | i | nt
C/C=C/c1ccc2c(c1)O[C@H](CN(C)S(=O)(=O)c1ccc(F)cc1)[C@H](C)CN([C@@H](C)CO)S2(=O)=O | i | i | i | i | i | i
CSc1nc2c(cnn2-c2ccccc2)c(=O)n1N | nt | i | i | i | i | i
N#C/C(=N\Nc1ccc(Cl)c(Cl)c1)C(=O)C1CC1 | i | i | i | i | i | nt
CCCCCCN1Cc2ccccc2C1 | i | nt | nt | nt | i | 106
O=C(NC(=S)NCC1COc2ccccc2O1)c1ccccc1 (centres undefined) | 160.6 | nt | nt | nt | i | i
CNC(=O)C[C@@H]1CC[C@@H]2[C@@H](COc3ccc(NC(=O)c4cc(F)cc(F)c4)cc3C(=O)N2C)O1 | i | i | i | i | i | i
CCOc1ccc(CN(C)CC(=O)NCc2ccccc2Cl)cc1 | nt | i | -28 | i | i | nt
O=c1cc(N/N=C/c2ccccc2)[nH]c(=O)[nH]1 | i | i | i | i | i | i
Cc1nc([N+](=O)[O-])c(Br)n1CC(=O)c1ccc(Cl)cc1 | nt | nt | nt | nt | i | nt
CCCCNC(=O)c1onc(CSc2cc(C)ccc2C)c1C(=O)O | i | i | -40 | i | i | i
CC(=O)c1ccc(N2CCN(C(=O)Cc3n[nH]c(=O)c4ccccc34)CC2)cc1 | i | i | i | 16 | i | i
C[C@H]1CN([C@@H](C)CO)S(=O)(=O)c2ccc(C#CC3CC3)cc2O[C@H]1CN(C)Cc1ccc(F)cc1 | i | i | i | i | i | i
CC(C)CC#Cc1cnc2c(c1)C(=O)N([C@H](C)CO)C[C@@H](C)[C@H](CN(C)C(=O)Cc1ccccc1)O2 | i | i | i | i | i | 101
Cc1ccc(C(=O)/C=C/C(=O)c2ccc(C)cc2)cc1 | nt | i | -24 | i | i | nt
